The test system of one data set is A2780 cells. As to the kind of experiment: Cell cycle analysis by flow cytometry. The format is cell-based. The note with it: A2780, 24-hour incubation, DFX 50 μM, QT and IQT 5 μM.
Another data set relates to MDA-MB-231. As to the kind of experiment: Antiproliferative activity, resazurin assay. Type of data set: cell-based. The note with it: Homo sapiens, MDA-MB-231, 72 h, read-out: IC50 MDA-MB-231.
The test system of data set [1] is tested cancer cell lines (MDA-MB-231, A2780). Description: Antiproliferative activity, text summary over tested cancer cell lines. The format is cell-based. The note with it: 72 h, read-out: IC50 range in the tested cancer cell lines.
Data set [2] relates to ferritin heavy chain (ferritin H). As to the kind of experiment: Western blot of iron handlers. The format is cell-based. The note with it: DFX 50 μM, QT and IQT 5 μM, FAC 50 μM. The method, boiled down: (§1)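 A2780 cancer cells were exposed to test compounds (5 μM) or the reference iron chelator deferasirox (50 μM), with DMSO vehicle as control. Transferrin receptor 1 and ferritin heavy chain were probed by Western blot as markers of iron signalling. Statistics used t-tests versus DMSO vehicle.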

The test system of data set [3] is transferrin receptor 1 (TfR1). As to the kind of experiment: Western blot of iron handlers. The format is cell-based. The note with it: DFX 50 μM, QT and IQT 5 μM, FAC 50 μM. Summed up: as §1
A further data set deals with A2780. Description: Antiproliferative activity, resazurin assay. The note with it: Homo sapiens, A2780, 72 h, read-out: IC50 A2780. The format is cell-based.
For data set [4] the following is noted: cited from earlier work.

This is an account of results in article PMC11568512 (Chemical communications (Cambridge, England), 2024).

Regarding `O=C(O)c1ccc(-n2nc(-c3ccccc3O)nc2-c2ccccc2O)cc1` [DFX, deferasirox], the cell cycle effect entry with A2780 cells was “cell accumulation in the S-phase”. Moreover, the IC50 in the data set on MDA-MB-231 was 15 ± 2 µM; in data set [1] it was 10 to 20 µM; with A2780, 12 ± 2 µM. In addition, the “ferritin H expression level” value in data set [2] is on record as “degradation of ferritin”. The TfR1 expression level result in data set [3] is on record as “upregulation of TfR1”.

Regarding `Cc1nc(-[n+]2nc(-c3ccccc3)nn2-c2ccccc2)sc1C.[Br-]` [MTT, 3-(4,5-dimethyl-2-thiazolyl)-2,5-diphenyl-tetrazolium], the “reduction in FBS” value in data set [4] is reported as “prone to reduction in FBS”.

Take ferric ammonium citrate [FAC]: the “ferritin H expression level” value in data set [2] is listed as “upregulation of ferritin”. The TfR1 expression level entry in data set [3] is “decreased TfR1 expression”.
